NPY Y2 blocker: antagonists of human neuropeptide Y receptor Y2 | P49146 | NPY-Y2 expressing cells, antagonist mode | inhibition, % at 2.7 µM | 140,000 compounds, 0.99% hits | AID 793; in the data active means inhibition above about 17%;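 further: 0% = vehicle with agonist challenge and 100% = reference antagonist with challenge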
S1P4 antag: human S1P4 receptor antagonism. O95977. S1P4-expressing cells, antagonist mode, reporter read-out. inhibition, % at 4.98 µM. 220,000 compounds, 0.26% hits. AID 1510; in the data active means inhibition above about 29%;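 further: 0% = wells stimulated with agonist and 100% = vehicle wells without agonist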
S1P4 agonist: agonists of human S1P4 receptor. activation, % at 4.98 µM. S1P4-expressing cell line, agonist reporter assay. O95977. 220,000 compounds, 0.35% hits; in the data active means activation above about 11%;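 further: 0% = DMSO vehicle and 100% = reference agonist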
NPY-Y1 PAM-ag: potentiates or activates human NPY-Y1 receptor; NPY-Y1 expressing cells, potentiator/agonist activation; activation, % at 3.6 µM; 220,000 compounds, 0.37% hits; AID 1304; in the data active means activation above about 33%, passing the limit was not always enough;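 further: cells stimulated with NPY at EC10 then isoproterenol at EC100; 0% = low agonist plus stimulus and 100% = saturating agonist plus stimulus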
Target sequence (P25929 whole entry, looked up): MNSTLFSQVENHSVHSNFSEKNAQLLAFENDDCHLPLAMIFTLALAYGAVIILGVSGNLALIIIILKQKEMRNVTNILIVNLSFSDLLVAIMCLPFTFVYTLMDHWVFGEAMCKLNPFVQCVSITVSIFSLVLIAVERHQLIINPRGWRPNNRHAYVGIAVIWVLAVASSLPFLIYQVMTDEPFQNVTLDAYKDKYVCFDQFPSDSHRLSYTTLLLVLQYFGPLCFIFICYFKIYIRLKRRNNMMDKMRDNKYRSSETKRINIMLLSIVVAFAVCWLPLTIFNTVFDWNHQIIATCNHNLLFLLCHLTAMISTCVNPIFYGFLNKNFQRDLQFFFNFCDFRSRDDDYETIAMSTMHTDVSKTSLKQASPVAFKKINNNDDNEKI
NPY Y1 blocker: NPY-Y1 (human) receptor antagonism. P25929. HEK293-CNG Y1 cells, membrane potential fluorescence; NPY at EC95, then isoproterenol. inhibition, % at 3.6 µM. 200,000 compounds, 1% hits. AID 1040;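 active means inhibition above the campaign mean inhibition of all tested compounds plus 3 SD, cut at about 20% in these data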;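 further: 0% = DMSO wells given NPY plus isoproterenol and 100% = isoproterenol alone without NPY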
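Assay system: HEK293 cells with Y1 receptor plus CNG channel | Probe or stimulus: NPY (25 nM), isoproterenol (1 µM), Ro 20-1724 (25 µM) | Timing: Compound incubation 1 h at room temperature, readout 45 min post-stimulation | Measured by: Membrane-potential fluorescent dye readout | Benchmarks: High control isoproterenol alone, low control NPY with isoproterenol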
NPY-Y2 PAM-ag: human NPY-Y2 potentiation or agonism, primary screen; P49146; cells expressing NPY-Y2, potentiator/agonist read-out; activation, % at 3.6 µM; 220,000 compounds, 0.45% hits; in the data active means activation above about 27%;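 further: cells stimulated with NPY near EC25 plus isoproterenol at EC100; 0% = vehicle plus submaximal agonist and 100% = vehicle plus saturating agonist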
NPY1 antag ctr: antagonizes human NPY-Y1, counter-screen to NPY-Y2 antagonists; shares compounds with NPY Y2 blocker; cell-based NPY-Y1 antagonism counterscreen; inhibition, % at 3.6 µM; 710 compounds, 19% hits; in the data active means inhibition above about 20%;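 further: cells challenged with NPY then isoproterenol with cAMP sensed through a CNG channel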
NPY2 antag conf: human NPY-Y2 antagonism, confirmation; shares compounds with NPY Y2 blocker; HEK293 NPY-Y2 CNG channel, membrane potential fluorescence; inhibition, % at 2.8 µM; 710 compounds, 32% hits; AID 1257;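 active means mean inhibition of triplicate wells above the hit cutoff set in the primary screen, cut at about 17% in these data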;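 further: 0% = DMSO with NPY challenge and 100% = BIIE0246 high control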
* hit, by the source's call; x = no result given; ! = not confirmed by another sample. A selection: hits, their analogues and other compounds. The true share with any hit is near 2.4%.

SMILES	NPY Y2 blocker	S1P4 antag	S1P4 agonist	NPY-Y1 PAM-ag	NPY Y1 blocker	NPY-Y2 PAM-ag	others
COC(=O)[C@@H]1C[C@H]1[C@@H](NP(=O)(c1ccccc1)c1ccccc1)c1ccccc1	4.4	-7.3	1.3	4.1	5.5	-10.5
CN(C/N=C(\N)N[N+](=O)[O-])S(=O)(=O)c1ccccc1	x	-8.5	1.1	24.8	-5.2	10.4
COC(=O)[C@H]1C[C@@H]1[C@H](NP(=O)(c1ccccc1)c1ccccc1)c1ccccc1	18.6*	10.3	0.5	-35.9	39.6*	-12.7
CCOc1ccc(NC(=O)c2c(C)nn(Cc3ccccc3)c2Cl)cc1	3.1	-1.2	-0.1	14.5	-0.7	7.8
C=C[C@@H]1C[C@@]1(C)[C@@H](NP(=O)(c1ccccc1)c1ccccc1)c1ccccc1	23.1*	-3.8	1.0	-34.3	37.8*	-6.1
COCCNC(=O)c1c(NC(=O)c2ccco2)n(Cc2ccccc2)c2nc3ccccc3nc12	7.2	-20.1	0.2	4.6	-4.2	-10.0
CCNC(=O)C1OC(n2cnc3c(N)ncnc32)C(O)C1O (configuration not stated)	137.6*	-21.0	-0.1	-97.7	126.8*	-25.3
COc1ccc(C)cc1NC(=O)c1c(C)nn(Cc2ccccc2)c1Cl	21.4*	-13.4	0.5	-24.3	20.2*	-18.8
CN(C)P(=O)(CCl)Nc1ccccc1 (configuration not stated)	2.8	-10.7	-0.3	-3.6	0.1	2.6
CC(Oc1ccc(-c2ccccc2)cc1)C(=O)O (configuration not stated)	5.4	-3.3	1.6	1.9	24.8*	-27.7
CN1CC[C@]2(c3cccc(O)c3)Cc3nc4ccccc4cc3C[C@H]2C1	x	6.1	-0.8	66.5	-8.9	76.4
CCOc1ccc(-n2c(O)c(C=NCCN(CC)CC)c(=O)[nH]c2=O)cc1	2.3	3.1	-0.3	13.6	7.1	4.2
O=C(NC1(C(F)(F)F)Oc2ccc(Cl)cc2O1)N1CCC2(CC1)OCCO2 (configuration not stated)	1.1	41.8*	-5.9	24.6	-8.7	-1.1
CCC(=NCCc1ccccc1)c1c(O)n(C)c(=O)n(C)c1=O	x	-21.3	9.9	-11.9	x	-32.4
CCOP(=S)(OCC)c1ccc(N(C)C)cc1	17.2*	0.8	-3.0	-6.5	14.9	-14.8	NPY1 antag ctr=16.6;NPY2 antag conf=6.9
CCN(CCNc1ccc([N+](=O)[O-])c2cccnc12)S(=O)(=O)c1ccccc1	6.5	-7.5	-0.8	61.3*	-5.2	69.7*
C[C@H]1O[C@@H](O[C@H]2[C@@H](O)C[C@H](O[C@H]3[C@@H](O)C[C@H](O[C@H]4CC[C@@]5(C)[C@H](CC[C@@H]6[C@@H]5CC[C@]5(C)[C@@H](C7=CC(=O)OC7)CC[C@]65O)C4)O[C@@H]3C)O[C@@H]2C)C[C@H](O)[C@@H]1O	44.5*	8.8	-0.6	-82.3	50.9*	-17.5
O=C(C1CC(c2ccccc2O)=NO1)N1CCC2(CC1)OCCO2 (configuration not stated)	3.2	-6.8	-5.4	-14.7	2.6	8.6
Cc1ccc(OP(=O)(O)Oc2ccc(C)cc2)cc1	12.1	-22.6	2.7	-17.2	25.8*	-12.5
CC(NCc1ccc(Cl)cc1)C(O)c1ccccc1 (configuration not stated)	7.1	-9.2	0.1	-9.9	8.7	-15.3
CCCCn1c(C)c(C(=O)OCC)c2c(CN3CCOCC3)c(O)ccc21	33.9*	-6.2	-2.9	-59.1	33.2*	-32.1
COc1cccc(C2(O)CCSCC2CN(C)C)c1 (configuration not stated)	0.2	-8.3	0.9	-12.1	2.8	-10.2
N=C(N)c1c(O)n(C2CCCCC2)c(=O)n(C2CCCCC2)c1=O	0.2	17.1	0.4	30.3	-8.3	31.0*
CC(=NCc1ccc2c(c1)OCO2)c1c(O)n(Cc2ccccc2)c(=O)[nH]c1=O	x	10.7	-1.1	13.9	x	15.6
CC(C)COc1ccc(C2(C#N)CC[N+](C)(C)CC2)cc1	0.5	-12.2	-1.8	24.4	1.4	4.6
SMILES	NPY Y2 blocker	S1P4 antag	S1P4 agonist	NPY-Y1 PAM-ag	NPY Y1 blocker	NPY-Y2 PAM-ag	others
Cc1cc2c(C(C)C)c(O)c(O)c(C=O)c2c(O)c1-c1c(C)cc2c(C(C)C)c(O)c(O)c(C=O)c2c1O	-4.2	32.4*!	0.7	15.1	-4.2	17.6
CC(CCc1ccccc1)NC(C)C(O)c1ccc(O)cc1 (configuration not stated)	3.5	-9.4	-2.0	92.0*	-9.4	85.8*
CC(C)(C)N(NC(=O)c1ccccc1)C(=O)c1ccccc1	1.9	2.0	-0.4	26.6	1.8	-3.9
C(=NC12CN3CN(CN(C3)C1)C2)c1cccs1	1.5	-17.2	-1.6	4.1	1.8	5.1
O=C(NC1(C(F)(F)F)Oc2ccccc2O1)N1CCC2(CC1)OCCO2	5.3	3.0	0.8	-38.6	2.3	-5.8
Cc1cc(C)n2nc(SC(C)C(=O)N3CCC4(CC3)OCCO4)nc2n1 (configuration not stated)	0.8	1.1	1.9	73.4*	-2.5	98.8*
CC12CC[C@H]3[C@@H](CCC4(O)C[C@H](O)CCC34/C=N/NC(=O)c3ccccc3Cl)C1(O)CCC2C1=CC(=O)OC1 (some centres not stated)	x	-1.4	0.8	-13.3	x	-37.6
CC(C)(C)NCC(O)c1cc(Cl)c(N)c(Cl)c1 (configuration not stated)	0.7	-15.0	2.2	96.6*	-10.6	87.8*
CCc1c(C)nc(N)nc1N1N=C1SC(C(C)=O)C(C)=O	x	14.0	0.1	16.8	3.3	-1.2
COC(=O)[C@@H]1[C@@H](C(=O)OC)C2(c3ccccc3-c3ccccc32)N(c2ccc(Cl)cc2)N1C#N	7.7	24.5	-2.4	-2.5	3.3	2.3
CC[N+](CC)(CC#CCO)CC#Cc1ccccc1	x	-8.7	-1.2	-1.8	-1.8	0.1
CCC(C)N1C(=O)/C(=C/c2ccc3c(c2)CCN3CCCCl)C(=O)NC1=S (configuration not stated)	-0.5	-18.6	2.9	5.9	1.0	-4.3
CN(C)c1ccc(P(=S)(N(C)C)N(C)C)cc1	4.7	-26.0	0.8	-9.1	2.3	-17.4
CCN1CCN(Cc2cc(C(C)(C)C)c(O)c(C(C)(C)C)c2)CC1	2.5	-1.9	-1.9	68.4*	-6.3	62.4*
c1ccc(C2OCCN3CCCCC23)cc1 (configuration not stated)	0.8	2.2	241.4*	0.3	-6.0	-0.5
Cc1cc(OC(=O)CCNC(=O)OC(C)(C)C)c2c3c(c(=O)oc2c1)CCC3	-4.3	-0.1	-0.5	-13.0	0.6	67.7*
CN(C(=O)CNC(=O)OCc1ccccc1)c1ccc(Br)cc1C(=O)c1ccccc1Cl	18.1*	-16.0	-0.1	-41.1	23.1*	-19.1

High-throughput results deposited in PubChem BioAssay by The Scripps Research Institute Molecular Screening Center.
